According to PMC10794003 (European journal of medicinal chemistry, 2023):
Entries after “also recorded” stand apart in the source; their conditions may differ.

Tested on: Nrf2 target genes GSTM3, NQO1, or HMOX1 in NCM460D cells
Assay: RT-qPCR of Nrf2 target genes in NCM460D cells
Assay type: cell-based
Settings: 24 h incubation at 1, 10 and 100 μM, RT-PCR
In short: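 NCM460D cells exposed to test compound at 1, 10 and 100 μM for 24 h. Positive controls were a reference Keap1-Nrf2 PPI inhibitor (1, 10, 100 μM) and CDDO (10 and 100 nM); 0.1 % DMSO served as the negative control. RNA was quantified, reverse-transcribed to cDNA, and GSTM3, NQO1 and HMOX1 were measured by RT-qPCR, normalized to endogenous GAPDH.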

Row | Structure (SMILES) | transcriptional induction of Nrf2 target genes NQO1, GSTM3 and HMOX1
1 | Cc1ccc(S(=O)(=O)N(CC(=O)O)c2ccc(N(CC(=O)O)S(=O)(=O)c3ccc(C)cc3)c(OCC(=O)O)c2)cc1 [8g, 2,2′-((2-(Carboxymethoxy)-1,4-phenylene)bis(tosylazanediyl))diacetic acid] | less transcriptional induction; also recorded: relatively low expressions
2 | Cc1ccc(S(=O)(=O)N(CC(=O)O)c2cc(CCC(=O)O)c(N(CC(=O)O)S(=O)(=O)c3ccc(C)cc3)c3ccccc23)cc1 [17b, 2,2′-((2-(2-Carboxyethyl)naphthalene-1,4-diyl)bis(tosylazanediyl))diacetic acid] | similarly high effects
3 | Cc1ccc(S(=O)(=O)N(CC(=O)O)c2cc(OCC(=O)O)c(N(CC(=O)O)S(=O)(=O)c3ccc(C)cc3)c3ccccc23)cc1 [compound 18, 2,2′-((2-(Carboxymethoxy)naphthalene-1,4-diyl)bis(tosylazanediyl))diacetic acid] | similarly high effects
